Compound activity: PubChem, several laboratories
Jurkat tox 60K = cytotoxicity toward Jurkat cells; actives 1.2% (n = 56,000); AID 463; Jurkat E6.1 viability, ATP luminescence, 48 h; inhibition, % at 4 µM;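 active = inhibition above the mean inhibition of all tested compounds plus 3 SD, cut at about 28% in these data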
Fibroblast inh = blocks proliferation of human lung fibroblasts; LL 47 human lung fibroblast viability, ATP luminescence; hits give low values; viability, % at 10 µM; actives 1.1% (n = 85,000); AID 719;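 active = viability at or below 50% in the single dose screen; inactive = viability above 50%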;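 also: compound exposure lasted 72 h before the ATP readout; 100% = median luminescence of untreated cell-only wells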
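Test system: LL 47 human lung fibroblasts / Incubation: 72 h compound exposure at 37 °C after overnight plating / Technique: luminescent ATP detection, CellTiter-Glo / Compound dosing: 0.1% DMSO in all compound wells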
Ecoli tolC = E. coli tolC mutant growth inhibition. E. coli BW25113 tolC mutant growth, OD615. growth inhibition, % at 10 µM (by protocol). actives 2.2% (n = 65,000);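 active = growth inhibition at or above a cutoff equal to the mean over every tested compound plus 3 SD, cut at about 60% in these data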;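 also: growth measured after 20 h incubation at 37 °C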
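test system = E. coli BW25113 ΔtolC::kan bacteria | medium = LB with kanamycin 50 µg/mL | signal = OD at 615 nm | schedule = 37 °C, 20 h exposure | evaluation = % inhibition of E. coli growth | compound dosing = one dose of 10 µM final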
H69AR inhibit = blocks growth of human H69AR lung tumor cells; H69AR lung tumor viability, ATP luminescence, 72 h; hits give low values; viability, % at 10 µM; actives 6% (n = 85,000); AID 598;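 active = viability at or below 40%; inactive = viability above 40%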;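 also: multidrug resistant small cell line overexpressing MRP-1 efflux transporter; 100% = mean luminescence of untreated control wells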
Ecoli WT expand = growth inhibitors of E. coli BW25113 wild type. OD600 absorbance. growth inhibition, % at 100 µM. actives 0.15% (n = 98,000);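 active = growth inhibition above about 50% at one test dose, limit read from the data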;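 also: growth measured after 20 h incubation at 37 °C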
HUVEC inhibit = blocks proliferation of human endothelial cells. AID 648. actives 1.1% (n = 86,000). viability, % at 10 µM (by protocol). HUVEC proliferation, CellTiter-Glo luminescence, 72 h; hits give low values;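 active = viability at or below 30%; inactive = viability above 30%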;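 also: 100% = median luminescence of DMSO-only cell control wells on each plate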
The depositor's hits bear a star. A selection: hits, their analogues and other compounds. The true share with any hit is near 6.4%.

Results for O=c1[nH]c(N2CCN(c3ccccc3)CC2)nc2c1CCC2 ?
Jurkat tox 60K: 4; Fibroblast inh: 100; Ecoli tolC: -3; H69AR inhibit: 96; Ecoli WT expand: -7; HUVEC inhibit: 85

Results for COc1cccc(Oc2cn[nH]c2-c2ccc(O)cc2O)c1 ?
Jurkat tox 60K: 4; Fibroblast inh: 87; Ecoli tolC: 96*; H69AR inhibit: 73; Ecoli WT expand: 24; HUVEC inhibit: 84

How did O=C(OCC(=O)N1CCN(c2ccccc2)CC1)C1=COCCO1 do in these assays?
Jurkat tox 60K: -10; Fibroblast inh: 93; Ecoli tolC: -5; H69AR inhibit: 34*; Ecoli WT expand: -4; HUVEC inhibit: 91

What do the screens show for `CCOc1ccc(-c2[nH]ncc2Oc2cccc(OC)c2)c(O)c1`?
Jurkat tox 60K: 6; Fibroblast inh: 93; Ecoli tolC: 99*; H69AR inhibit: 18*; Ecoli WT expand: 15; HUVEC inhibit: 69

Results for FC(F)(F)c1cccc(Cn2nnnc2-c2cccc(C(F)(F)F)c2)c1 ?
Ecoli WT expand: 5

How did CN(C)/C=C/C(=O)c1ccc(N2CCN(c3ncc(C(F)(F)F)cc3Cl)CC2)cc1 do in these assays?
Fibroblast inh: 52; H69AR inhibit: 0.8*; Ecoli WT expand: 8; HUVEC inhibit: 2.3*

How did CCn1cc(C(=O)NCCCN(C)C)c(=O)c2cc(F)c(N3CCN(C)CC3)cc21 do in these assays?
Ecoli tolC: 23; Ecoli WT expand: 100*

What do the screens show for `O=C(O)c1cccnc1`?
Fibroblast inh: 99; H69AR inhibit: 86; HUVEC inhibit: 96

Results for C=CCn1c(SCC(=O)Nc2ccc(C(=O)OC(C)C)cc2)nnc1-c1cccs1 ?
Jurkat tox 60K: -2; Fibroblast inh: 30*; Ecoli tolC: -3; H69AR inhibit: 25*; Ecoli WT expand: -5; HUVEC inhibit: 39

Results for Cc1ccc(NC(=O)C2CC=CCC2C(=O)N2CCCCC2)cc1 (configuration not stated) ?
Jurkat tox 60K: -3; Fibroblast inh: 100; Ecoli tolC: -2; H69AR inhibit: 96; Ecoli WT expand: 7; HUVEC inhibit: 89

How did CCCc1nc2oc(C(=O)c3ccccc3)c(N)c2c2c1COC(C)(C)C2 do in these assays?
Fibroblast inh: 40*; H69AR inhibit: 5.7*; Ecoli WT expand: 0; HUVEC inhibit: 47

How did CSc1nc2ccc3nc(NC(=O)c4ccccc4)sc3c2s1 do in these assays?
Fibroblast inh: 97; H69AR inhibit: 32*; Ecoli WT expand: -13; HUVEC inhibit: 109

How did CCCCn1c(/N=C/c2cc(OC)ccc2O)nc2ccccc21 do in these assays?
Jurkat tox 60K: -2; Fibroblast inh: 99; Ecoli tolC: 24; H69AR inhibit: 48; Ecoli WT expand: 24; HUVEC inhibit: 98

What do the screens show for `O=C(CN1C(=O)COc2ccc(Cl)cc21)N1CCc2ccccc21`?
Jurkat tox 60K: -4; Fibroblast inh: 99; Ecoli tolC: -13; H69AR inhibit: 98; Ecoli WT expand: -9; HUVEC inhibit: 93

How did COC(=O)c1cc(=O)nc2sc(-c3ccc(F)cc3)nn12 do in these assays?
Fibroblast inh: 93; Ecoli tolC: -14; H69AR inhibit: 36*; Ecoli WT expand: -8; HUVEC inhibit: 79

How did CS(=O)(=O)N(CC(=O)NC1CCCC1)Cc1ccc(Cl)cc1 do in these assays?
Fibroblast inh: 90; H69AR inhibit: 93; Ecoli WT expand: 2; HUVEC inhibit: 99

Results for O=C1C2=C(Nc3ccccc3SC2c2ccco2)c2ccccc21 (configuration not stated) ?
Jurkat tox 60K: 3; Fibroblast inh: 90; Ecoli tolC: 100*; H69AR inhibit: 52; Ecoli WT expand: 20; HUVEC inhibit: 72

What do the screens show for `C=CCc1ccccc1OCC(O)CN(CC)CC` (configuration not stated)?
Fibroblast inh: 102; H69AR inhibit: 92; Ecoli WT expand: 0; HUVEC inhibit: 88

Results for O=C(COc1ccccc1)N1CCN(C(=O)Cc2ccccc2)CC1 ?
Jurkat tox 60K: 3; Fibroblast inh: 102; Ecoli tolC: -11; H69AR inhibit: 99; Ecoli WT expand: -11; HUVEC inhibit: 100

Results for CCOc1ccc(N2C(=O)C(Cl)=C(Nc3ccccc3O)C2=O)cc1 ?
Fibroblast inh: 103; H69AR inhibit: 53; Ecoli WT expand: -4; HUVEC inhibit: 92

What do the screens show for `CCOc1ccc(CCNC(=O)C2CCN(c3nnc(-n4cccc4)s3)CC2)cc1`?
Fibroblast inh: 108; H69AR inhibit: 91; Ecoli WT expand: -2; HUVEC inhibit: 110

Results for Cc1sc2nc3c4ccccc4c(NCc4ccco4)nn3c(=O)c2c1C ?
Jurkat tox 60K: 0; Fibroblast inh: 92; Ecoli tolC: 4; H69AR inhibit: 34*; Ecoli WT expand: -8; HUVEC inhibit: 82

Results for CC(=O)c1ccccc1OCC(O)CN1CCN(C(c2ccccc2)c2ccccc2)CC1 (configuration not stated) ?
Jurkat tox 60K: 5; Fibroblast inh: 77; Ecoli tolC: 74*; H69AR inhibit: 9.8*; Ecoli WT expand: -3; HUVEC inhibit: 69

How did O=C(CCCc1cccs1)N1CCN(S(=O)(=O)c2ccccc2Br)CC1 do in these assays?
Jurkat tox 60K: 3; Fibroblast inh: 99; Ecoli tolC: 18; H69AR inhibit: 67; Ecoli WT expand: -18; HUVEC inhibit: 97

How did CCCOC(=O)c1ccc(Oc2c(-c3ccc(OCC)cc3O)n[nH]c2C)cc1 do in these assays?
Jurkat tox 60K: 4; Fibroblast inh: 54; Ecoli tolC: 26; H69AR inhibit: 2.2*; Ecoli WT expand: 13; HUVEC inhibit: 4.5*

What do the screens show for `COC(=O)c1ccccc1NC(=O)c1ccc(-c2cccc(Cl)c2)o1`?
Fibroblast inh: 86; H69AR inhibit: 12*; Ecoli WT expand: -12; HUVEC inhibit: 52

Results for Cc1cc(N2CCOCC2)n2ncc(-c3ccccc3)c2n1 ?
Fibroblast inh: 81; H69AR inhibit: 28*; Ecoli WT expand: -3; HUVEC inhibit: 77

How did Cc1ccc(C)c2[nH]c(=O)c(CN(Cc3ccco3)S(=O)(=O)c3ccc4c(c3)OCCO4)cc12 do in these assays?
Jurkat tox 60K: 0; Fibroblast inh: 95; Ecoli tolC: -5; H69AR inhibit: 81; Ecoli WT expand: -15; HUVEC inhibit: 64

Results for CCOc1ccc(-c2n[nH]c(C)c2-c2ccccc2OC)c(O)c1 ?
Jurkat tox 60K: 23; Fibroblast inh: 85; Ecoli tolC: 35; H69AR inhibit: 6.7*; Ecoli WT expand: -3; HUVEC inhibit: 58

How did CCCc1nc(SCc2cccnc2)c2c(=O)n(C)c(=O)n(C)c2n1 do in these assays?
Jurkat tox 60K: 3; Ecoli tolC: 33; Ecoli WT expand: -6

Results for O=C(OCC(=O)N1CCN(C(=O)c2ccco2)CC1)c1ccccc1C(=O)c1ccccc1 ?
Jurkat tox 60K: -5; Fibroblast inh: 95; Ecoli tolC: 0; H69AR inhibit: 83; Ecoli WT expand: -3; HUVEC inhibit: 100
